Molecules are shown by their SMILES. In brackets after ≈: the same amount, converted by molar mass.

For the first data set, the system named is Jurkat. Briefly: Cytotoxicity against human Jurkat cells after 72 hrs by MTT assay. The format is cell-based.
Conditions: not given
In a few lines: (§1)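 Each cell line exposed to compounds over a 12-point concentration curve in triplicate for 72 h; viability read by MTT, IC50 determined.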
For the molecule `O=C(O)CCc1cccc2c1B(O)OC2`, half-maximal inhibition (IC50) required 60500 nM.

The next data set concerns HeLa. Briefly: Cytotoxicity against human HeLa cells after 72 hrs by MTT assay. It is filed as cell-based.
Conditions: not given
The procedure, abridged:
as §1
Turning to `O=C(O)CCc1cccc2c1B(O)OC2`, the IC50 was above 100000 nM.

Test system in a further data set: not listed separately
Briefly: Solubility of the compound in water at pH 7. It is filed as physicochemical.
Conditions: not given
`O=C(O)CCc1cccc2c1B(O)OC2` came in with a solubility of 750 µg/mL (≈ 3.64 mM).

The test system of a further data set is Plasmodium falciparum. In words: Antimalarial activity against Plasmodium falciparum W2 infected in human erythrocytes assessed as reduction of parasitemia after 48 hrs by flow cytometry. The format is functional, organism-based. The note with it: W2, 48 h. In a few lines: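 Erythrocytic-stage W2 parasites cultured in human erythrocytes in RPMI-1640 with 10% human serum or 0.5% Albumax; sorbitol-synchronized to ring stage. Serial dilutions from 10 mM stocks; 2% hematocrit, 1% parasitemia, 3% O2/5% CO2/N2, 48 h.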
In the case of `O=C(O)CCc1cccc2c1B(O)OC2`, the IC50 was determined as 26 nM. On the same count and under the same terms, with `O=C(O)CCCc1cccc2c1B(O)OC2` the figure was 620 nM; with `O=C(O)CCCCc1cccc2c1B(O)OC2`, 2010 nM.

For the molecule `O=C(O)COc1cccc2c1B(O)OC2`, the IC50 turned out to be 460 nM.

Regarding `O=C(O)CNc1cccc2c1B(O)OC2`, the IC50 was 950 nM. On the same count and under the same terms, the figure for `CN(CC(=O)O)c1cccc2c1B(O)OC2` is above 5000 nM.

In the case of `CC(=O)CCc1cccc2c1B(O)OC2`, the IC50 was found to be 2720 nM.

With `COC(=O)CCc1cccc2c1B(O)OC2`, the concentration for half-maximal inhibition (IC50) is 320 nM. As for `NC(=O)CCc1cccc2c1B(O)OC2`, the half-inhibitory concentration (IC50) was found to be 1300 nM. On the same count and under the same terms, with `CN(C)C(=O)CCc1cccc2c1B(O)OC2` the figure was above 5000 nM; with `O=C(CCc1cccc2c1B(O)OC2)NS(=O)(=O)C1CC1`, 460 nM; with `N#CCCc1cccc2c1B(O)OC2`, 1020 nM. The same measure, in the same setting: the figure for `NCCCc1cccc2c1B(O)OC2` is 520 nM. Same read-out and setting: the figure for `OB1OCc2cccc(CCc3nn[nH]n3)c21` is 160 nM; for `O=C(O)CCc1ccc2c(c1)B(O)OC2` it is 120 nM. For `O=C(O)CCc1ccc2c(c1)COB2O`, the IC50 turned out to be 2890 nM. Still for that read-out and setting: the figure for `O=C(O)CCc1cccc2c1COB2O` is above 5000 nM; for `O=C(O)CCc1cccc2c1B(O)OCC2` it is above 5000 nM. In the case of `CC(C)(Cc1cccc2c1B(O)OC2)C(=O)O`, the IC50 was above 5000 nM. The same measure, in the same setting: with `CC1(C)OB(O)c2c(CCC(=O)O)cccc21` the figure was above 5000 nM.

The values above are taken from ChEMBL document CHEMBL1641498, “Synthesis and structure-activity relationships of novel benzoxaboroles as a new class of antimalarial agents” (Bioorg Med Chem Lett, 2011).
